Reference: ChEMBL document CHEMBL1128202, “Identification of a series of 3-(benzyloxy)-1-azabicyclo[2.2.2]octane human NK1 antagonists” (J Med Chem, 1995)

Test system: Cavia porcellus
Test: Inhibition of SP-induced extravasation in the skin of guinea pig after intraperitoneal administration of a dose of 10 (ug/kg)
Assay type: functional
How it was run: (§1)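 Guinea pigs given test compound (po or ip); dorsal skin shaved and Evans blue (0.5 mL, 2.5 g/100 mL saline) injected iv. 10 min later, SP (0.5 pmol in 0.1% HSA saline) injected intradermally; 1 h exposure, then CO2 euthanasia. 6-mm punch biopsies of injection sites; dye extracted overnight in formamide at 45 °C. Read-out: % inhibition of Evans blue leakage.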

Compound	Inhibition [%]
FC(F)(F)c1cc(CO[C@H]2C3CCN(CC3)[C@H]2C(c2ccccc2)c2ccccc2)cc(C(F)(F)F)c1 [L-709210]	92

Test system: Cavia porcellus
Test: Inhibition of SP-induced extravasation in the skin of guinea pig after oral administration of a dose of 10 (ug/kg)
Assay type: functional
How it was run: as §1

Compound	Inhibition [%]
FC(F)(F)c1cc(CO[C@H]2C3CCN(CC3)[C@@H]2C(c2ccccc2)c2ccccc2)cc(C(F)(F)F)c1	70
Cc1cc(C)cc(COC2C3CCN(CC3)C2C(c2ccccc2)c2ccccc2)c1 (stereo in doubt; 73)	40
FC(F)(F)c1cc(CO[C@H]2C3CCN(CC3)[C@H]2C(c2ccccc2)c2ccccc2)cc(C(F)(F)F)c1 [L-709210]	76
Cc1cc(C)cc(COC2C3CCN(CC3)C2C(c2ccccc2)c2ccccc2)c1 (stereo in doubt; 72)	45
FC(F)(F)c1cc(CO[C@@H]2C3CCN(CC3)[C@@H]2C(c2ccccc2)c2ccccc2)cc(C(F)(F)F)c1	-17

Test system: Cavia porcellus
Test: Inhibition of SP-induced extravasation in the skin of guinea pig after intraperitoneal administration of a dose of 1 (ug/kg)
Assay type: functional
How it was run: as §1

Compound	Inhibition [%]
FC(F)(F)c1cc(CO[C@H]2C3CCN(CC3)[C@H]2C(c2ccccc2)c2ccccc2)cc(C(F)(F)F)c1 [L-709210]	6

Test system: Cavia porcellus
Test: Inhibition of SP-induced extravasation in the skin of guinea pig after […] administration of a dose of 10 (ug/kg)
Assay type: functional
How it was run: as §1

Compound	Inhibition [%]
Cc1cc(C)cc(COC2C3CCN(CC3)C2C(c2ccccc2)c2ccccc2)c1 (stereo in doubt; 73)	89

Target: Substance-P receptor (Homo sapiens, UniProt P25103)
Test: Inhibition of binding of [125I]SP to the CHO cell line expressing human Tachykinin receptor 1
Assay type: cell-based

Substance-P receptor, sequence (P25103 whole entry): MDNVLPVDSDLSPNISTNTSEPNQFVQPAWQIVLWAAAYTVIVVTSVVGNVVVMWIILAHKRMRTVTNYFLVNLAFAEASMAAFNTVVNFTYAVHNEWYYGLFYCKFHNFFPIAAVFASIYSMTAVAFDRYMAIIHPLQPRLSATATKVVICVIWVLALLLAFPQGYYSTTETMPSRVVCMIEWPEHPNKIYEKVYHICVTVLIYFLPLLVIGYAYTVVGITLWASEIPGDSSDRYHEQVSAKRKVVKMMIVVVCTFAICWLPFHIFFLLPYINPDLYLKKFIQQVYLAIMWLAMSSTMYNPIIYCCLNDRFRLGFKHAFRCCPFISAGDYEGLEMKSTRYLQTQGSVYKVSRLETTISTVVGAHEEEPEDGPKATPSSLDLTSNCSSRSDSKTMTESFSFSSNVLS

Compound	IC50 [nM]
Clc1cccc(COC2C3CCN(CC3)C2C(c2ccccc2)c2ccccc2)c1 (stereo not given)	62
Cc1ccc(COC2C3CCN(CC3)C2C(c2ccccc2)c2ccccc2)cc1 (stereo not given)	246
Cc1ccccc1COC1C2CCN(CC2)C1C(c1ccccc1)c1ccccc1 (stereo not given)	150
FC(F)(F)c1cc(COC2C3CCN(CC3)C2C(Cc2ccccc2)c2ccccc2)cc(C(F)(F)F)c1 (stereo in doubt; 89)	10
Clc1cc(Cl)cc(COC2C3CCN(CC3)C2C(c2ccccc2)c2ccccc2)c1 (stereo in doubt; 68)	9
Clc1cc(Cl)cc(COC2C3CCN(CC3)C2C(c2ccccc2)c2ccccc2)c1 (stereo in doubt; 67)	3.5
FC(F)(F)c1cc(COC2C3CCN(CC3)C2C(Cc2ccccc2)c2ccccc2)cc(C(F)(F)F)c1 (stereo in doubt; 88)	425
Fc1ccc(F)c(COC2C3CCN(CC3)C2C(c2ccccc2)c2ccccc2)c1 (stereo not given)	106
FC(F)(F)c1cc(CO[C@H]2C3CCN(CC3)[C@@H]2C(c2ccccc2)c2ccccc2)cc(C(F)(F)F)c1	0.2
FC(F)(F)c1ccc(COC2C3CCN(CC3)C2C(c2ccccc2)c2ccccc2)cc1 (stereo not given)	370
Cc1cc(C)cc(COC2C3CCN(CC3)C2C(c2ccccc2)c2ccccc2)c1 (stereo in doubt; 73)	0.26
Clc1ccccc1COC1C2CCN(CC2)C1C(c1ccccc1)c1ccccc1 (stereo not given)	80
Cc1cc(COC2C3CCN(CC3)C2C(c2ccccc2)c2ccccc2)cc([Si](C)(C)C)c1 (stereo not given)	0.9
Cc1ccc(C)c(COC2C3CCN(CC3)C2C(c2ccccc2)c2ccccc2)c1 (stereo not given)	36
Clc1ccc(COC2C3CCN(CC3)C2C(c2ccccc2)c2ccccc2)cc1 (stereo not given)	417
FC(F)(F)c1cc(CO[C@H]2C3CCN(CC3)[C@H]2C(c2ccccc2)c2ccccc2)cc(C(F)(F)F)c1 [L-709210]	0.2
Cc1cccc(COC2C3CCN(CC3)C2C(c2ccccc2)c2ccccc2)c1 (stereo not given)	20
FC(F)(F)c1cc(CO[C@@H]2C3CCN(CC3)[C@H]2C(c2ccccc2)c2ccccc2)cc(C(F)(F)F)c1	125
Fc1cc(F)cc(COC2C3CCN(CC3)C2C(c2ccccc2)c2ccccc2)c1 (stereo not given)	33
FC(F)(F)c1ccccc1COC1C2CCN(CC2)C1C(c1ccccc1)c1ccccc1 (stereo not given)	67
COc1cc(COC2C3CCN(CC3)C2C(c2ccccc2)c2ccccc2)cc(OC)c1 (stereo in doubt; 76)	8.3
Brc1ccccc1COC1C2CCN(CC2)C1C(c1ccccc1)c1ccccc1 (stereo not given)	37
FC(F)(F)c1cc(COC2C3CCN(CC3)C2Cc2ccccc2)cc(C(F)(F)F)c1 (stereo not given)	103
Fc1ccc(COC2C3CCN(CC3)C2C(c2ccccc2)c2ccccc2)cc1 (stereo not given)	252
Cc1cc(I)cc(COC2C3CCN(CC3)C2C(c2ccccc2)c2ccccc2)c1 (stereo not given)	0.32

Compound	IC50 [nM]
Cc1cc(C)cc(COC2C3CCN(CC3)C2Cc2ccccc2)c1 (stereo not given)	107
COc1cc(C)cc(COC2C3CCN(CC3)C2C(c2ccccc2)c2ccccc2)c1 (stereo in doubt; 78)	1.5
COc1cccc(COC2C3CCN(CC3)C2C(c2ccccc2)c2ccccc2)c1 (stereo not given)	56
Fc1ccccc1COC1C2CCN(CC2)C1C(c1ccccc1)c1ccccc1 (stereo not given)	93
c1ccc(CN[C@H]2C3CCN(CC3)[C@H]2C(c2ccccc2)c2ccccc2)cc1	0.085
N#Cc1ccccc1COC1C2CCN(CC2)C1C(c1ccccc1)c1ccccc1 (stereo not given)	86
Cc1cc(C)cc(COC2C3CCN(CC3)C2C(Cc2ccccc2)c2ccccc2)c1 (stereo in doubt; 86)	23
N#Cc1ccc(COC2C3CCN(CC3)C2C(c2ccccc2)c2ccccc2)cc1 (stereo not given)	950
COc1cc(COC2C3CCN(CC3)C2C(c2ccccc2)c2ccccc2)cc(OC)c1 (stereo in doubt; 75)	9.3
Cc1cc(C)cc(COC2C3CCN(CC3)C2C(Cc2ccccc2)c2ccccc2)c1 (stereo in doubt; 90)	353
FC(F)(F)c1cc(COC2C3CCN(CC3)C2C(c2ccccc2)c2ccccc2)cc(C(F)(F)F)c1 (stereo in doubt; 69)	1.6
FC(F)(F)c1cccc(COC2C3CCN(CC3)C2C(c2ccccc2)c2ccccc2)c1 (stereo not given)	300
Cc1cc(C)cc(COC2C3CCN(CC3)C2C(Cc2ccccc2)c2ccccc2)c1 (stereo in doubt; 85)	3.2
COc1cc(C)cc(COC2C3CCN(CC3)C2C(c2ccccc2)c2ccccc2)c1 (stereo in doubt; 77)	1.9
c1ccc(Oc2cccc(COC3C4CCN(CC4)C3C(c3ccccc3)c3ccccc3)c2)cc1 (stereo not given)	62
Cc1cc(C)cc(COC2C3CCN(CC3)C2C(c2ccccc2)c2ccccc2)c1 (stereo in doubt; 72)	0.9
O=[N+]([O-])c1cccc(COC2C3CCN(CC3)C2C(c2ccccc2)c2ccccc2)c1 (stereo not given)	197
FC(F)(F)c1cc(COC2C3CCN(CC3)C2C(c2ccccc2)c2ccccc2)cc(C(F)(F)F)c1 (stereo in doubt; 70)	2.7
c1ccc(COC2C3CCN(CC3)C2C(c2ccccc2)c2ccccc2)cc1 (stereo not given)	110
N#Cc1cccc(COC2C3CCN(CC3)C2C(c2ccccc2)c2ccccc2)c1 (stereo not given)	127
Cc1ccc(COC2C3CCN(CC3)C2C(c2ccccc2)c2ccccc2)cc1C (stereo not given)	172
Fc1cccc(COC2C3CCN(CC3)C2C(c2ccccc2)c2ccccc2)c1 (stereo not given)	37
FC(F)(F)c1cc(CO[C@@H]2C3CCN(CC3)[C@@H]2C(c2ccccc2)c2ccccc2)cc(C(F)(F)F)c1	300
FC(F)(F)c1cc(COC2C3CCN(CC3)C2C(c2ccccc2)C2CCCCC2)cc(C(F)(F)F)c1 (stereo not given)	7.5
FC(F)(F)c1cc(COC2C3CCN(CC3)C2C(Cc2ccccc2)c2ccccc2)cc(C(F)(F)F)c1 (stereo in doubt; 87)	3.9

Test system: Cavia porcellus
Test: Inhibition of SP-induced extravasation in the skin of guinea pig after intraperitoneal administration of a dose of 30 (ug/kg)
Assay type: functional
How it was run: as §1

Compound	Inhibition [%]
FC(F)(F)c1cc(CO[C@H]2C3CCN(CC3)[C@H]2C(c2ccccc2)c2ccccc2)cc(C(F)(F)F)c1 [L-709210]	100

Test system: Cavia porcellus
Test: Inhibition of SP-induced extravasation in the skin of guinea pig after intraperitoneal administration of a dose of 3 (ug/kg)
Assay type: functional
How it was run: as §1

Compound	Inhibition [%]
FC(F)(F)c1cc(CO[C@H]2C3CCN(CC3)[C@H]2C(c2ccccc2)c2ccccc2)cc(C(F)(F)F)c1 [L-709210]	59
